According to ChEMBL document CHEMBL1132240, “Design and synthesis of modified quinolones as antitumoral acridones” (J Med Chem, 1999):
pIC50: −log10 of the molar value.

How the values were obtained:
[1] = test system: HL-60; experiment: Relative cytotoxicity against Human promyelocytic Leukemia(HL-60) cells; Value is in range, activity expressed as IC90; type: functional
Outline: (§1)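 Second-stage assay on HL-60 (5 × 10^4/well) and soybean-agglutinin-negative mononuclear marrow cells (5 × 10^5/well) from six healthy donors. Four wells per concentration, 48 h at 37 °C, then [125I]iododeoxyuridine plus fluorodeoxyuridine for 18 h. Inhibition from fractional uptake decrease; IC50/IC90 by median-effect equation. Ranges are antilog(mean log ± 2SD); ratios use mean antilogs.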

[2] = test system: HL-60; experiment: Relative cytotoxicity against Human promyelocytic Leukemia(HL-60) cells; Value is in range, activity expressed as IC50; type: functional, cell-based; outline: as §1
[3] = Ratio of antilog(mean log IC90 in bone marrow sample) and antolog(mean log IC90) in HL-60); type: functional; outline: as §1
[4] = Ratio of antilog(mean log IC50 in bone marrow sample) and antolog(mean log IC50) in HL-60); type: functional; outline: as §1
[5] = Ratio of antilog(mean log IC50 in bone marrow sample) and antolog(mean log IC90) in HL-60); type: functional; outline: as §1
[6] = test system: bone marrow cells (human); experiment: Relative cytotoxicity against Human bone marrow samples; Value is in range, activity expressed as IC90
[7] = test system: bone marrow cells (human); experiment: Relative cytotoxicity against Human bone marrow samples; Value is in range, activity expressed as IC50
[8] = test system: B16; experiment: Cytotoxic activity against solid tumor, B16 (murine melanoma) Concentration of agent required to reduce cell viability by 90%; Not observed; type: functional, cell-based; settings: Mus musculus
Outline: (§2)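 Modified MTT assay. Cells seeded per well with graded drug: CHO 2.5 × 10^3, B16 5 × 10^3, P388 and LLC 10^4, HL-60 and LoVo 5 × 10^4. After 68 h, MTT (2.5 mg/mL) added for 4 h at 37 °C. Formazan dissolved in DMSO and A550 read. Inhibition taken as fractional A550 decrease vs control. IC50/IC90 from Chou's median-effect equation.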

[9] = test system: B16; experiment: Cytotoxic activity against solid tumor, B16 (murine melanoma) Concentration of agent required to reduce cell viability by 50%; type: functional, cell-based; settings: Mus musculus; outline: as §2
[10] = test system: CHO; experiment: Cytotoxic activity against solid tumor, CHO (Chinese hamster ovaric carcinoma) Concentration of agent required to reduce cell viability by 90%; Not observed; type: functional, cell-based; settings: Cricetulus griseus; outline: as §2
[11] = test system: CHO; experiment: Cytotoxic activity against solid tumor, CHO (Chinese hamster ovaric carcinoma) Concentration of agent required to reduce cell viability by 50%; type: functional, cell-based; settings: Cricetulus griseus; outline: as §2
[12] = test system: HL-60; experiment: Cytotoxic activity against Human promyelocytic Leukemia HL-60 Concentration of agent required to reduce cell viability by 90%; type: functional; outline: as §2
[13] = test system: HL-60; experiment: Cytotoxic activity against Human promyelocytic Leukemia HL-60 Concentration of agent required to reduce cell viability by 50%; type: functional, cell-based; outline: as §2
[14] = species: Homo sapiens; experiment: Relative cytotoxicity against Human bone marrow samples; Value is in range, activity expressed as IC50; type: functional; outline: as §1
[15] = species: Homo sapiens; experiment: Relative cytotoxicity against Human bone marrow samples; Value is in range, activity expressed as IC90; type: functional; outline: as §1
[16] = test system: LoVo; experiment: Cytotoxic activity against solid tumor, LoVo, (human colon adenocarcinoma) Concentration of agent required to reduce cell viability by 90%; type: functional; outline: as §2
[17] = test system: Lewis lung carcinoma cell line; experiment: Cytotoxic activity against solid tumor LLC(Lewis lung carcinoma), concentration of agent required to reduce cell viability by 90%; not observed; type: functional, cell-based; settings: Mus musculus; outline: as §2
[18] = test system: LoVo; experiment: Cytotoxic activity against solid tumor, LoVo, (human colon adenocarcinoma) Concentration of agent required to reduce cell viability by 50%; type: functional, cell-based; outline: as §2
[19] = test system: Lewis lung carcinoma cell line; experiment: Cytotoxic activity against solid tumor LLC(Lewis lung carcinoma), concentration of agent required to reduce cell viability by 50%; type: functional, cell-based; settings: Mus musculus; outline: as §2
[20] = test system: P388; experiment: Cytotoxic activity against Murine Lymphocytic Leukemia P388 Concentration of agent required to reduce cell viability by 50%; type: functional, cell-based; settings: Mus musculus; outline: as §2
[21] = test system: P388; experiment: Cytotoxic activity Murine Lymphocytic Leukemia P388 Concentration of agent required to reduce cell viability by 90%; type: functional; settings: Mus musculus; outline: as §2

O=C1c2c(O)ccc(O)c2C(=O)c2c(NCCNCCO)ccc(NCCNCCO)c21 [MITOXANTRONE]
IC90 [1]: 8.03 µM
pIC50 [2]: 5.47
Ratio [3]: 11.6
Ratio [4]: 4.8
Ratio [5]: 2.1
IC90 [6]: 38.7 µM
pIC50 [7]: 4.56

CCN(CC)CCn1c2cc(N3CCC(O)CC3)c(N)cc2c(=O)c2c(O)cc(O)cc21
IC90 [8]: Not observed
pIC50 [9]: 5.77
IC90 [10]: Not observed
pIC50 [11]: 4.64
IC90 [12]: 3.6 µM
IC90 [1]: 0.657 µM
pIC50 [13]: 5.66
pIC50 [2]: 6.29
pIC50 [14]: 6.77
IC90 [15]: 0.672 µM
IC90 [16]: > 32 µM
IC90 [17]: Not observed
pIC50 [18]: < 4.49
pIC50 [19]: 5.06
pIC50 [20]: 6.21
IC90 [21]: 1.6 µM
Ratio [3]: 1.1
Ratio [4]: 0.4
Ratio [5]: 0.3
